Results reported in ChEMBL document CHEMBL1765051 (J Med Chem, 2011).
≈ marks a conversion by molar mass, not a printed value.

Experiments:
[1] = system: Human immunodeficiency virus 1; test: Ratio of EC50 for HIV1 3B harboring reverse transcriptase Y188L mutant to EC50 for wild type HIV1 3B; format: functional
[2] = system: Human immunodeficiency virus 1; test: Antiviral activity against HIV1 3B harboring reverse transcriptase E138K mutant infected in human CEM cells assessed as inhibition of syncytia formation; format: functional, organism-based; details: Human immunodeficiency virus 1, 3B, CCRF-CEM
[3] = system: Human immunodeficiency virus 1; test: Ratio of EC50 for HIV1 3B harboring reverse transcriptase G190E mutant to EC50 for wild type HIV1 3B; format: functional
[4] = target: Human immunodeficiency virus type 1 reverse transcriptase (Human immunodeficiency virus 1, UniProt Q72547, E138K); test: Inhibition of HIV-1 reverse transcriptase E138K mutant-mediated polymerization reaction after 30 mins
Summary of the method: (§1)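 Recombinant mutant HIV-1 RT started reactions containing 50 mM Tris-HCl pH 7.8, 5 mM DTT, 300 mM glutathione, 0.5 mM EDTA, 150 mM KCl, 5 mM MgCl2, BSA, 0.06% Triton X-100, 2.8 μM [3H]dGTP, 0.1 mM poly(rC)/oligo(dG) and varying compound. Incubated 30 min at 37°C, stopped with yeast RNA/pyrophosphate/TCA, acid-insoluble radioactivity counted; IC50 = 50% polymerization inhibition; mean ± SD, ≥2 independent experiments.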

[5] = system: Human immunodeficiency virus 1; test: Ratio of EC50 for HIV1 3B harboring reverse transcriptase Y181C mutant to EC50 for wild type HIV1 3B; format: functional
[6] = system: Human immunodeficiency virus 1; test: Antiviral activity against wild type HIV1 3B infected in human CEM cells assessed as inhibition of syncytia formation; format: functional, organism-based; details: Human immunodeficiency virus 1, 3B, CCRF-CEM
[7] = system: Human immunodeficiency virus 1; test: Antiviral activity against HIV1 3B harboring reverse transcriptase V106A mutant infected in human CEM cells assessed as inhibition of syncytia formation; format: functional, organism-based; details: Human immunodeficiency virus 1, 3B, CCRF-CEM
[8] = system: Human immunodeficiency virus 1; test: Antiviral activity against HIV1 3B harboring reverse transcriptase Y188L mutant infected in human CEM cells assessed as inhibition of syncytia formation; format: functional, organism-based; details: Human immunodeficiency virus 1, 3B, CCRF-CEM
[9] = system: Human immunodeficiency virus 1; test: Ratio of EC50 for HIV1 3B harboring reverse transcriptase K103N mutant to EC50 for wild type HIV1 3B; format: functional
[10] = system: Human immunodeficiency virus 1; test: Ratio of EC50 for HIV1 3B harboring reverse transcriptase L100I mutant to EC50 for wild type HIV1 3B; format: functional
[11] = target: Human immunodeficiency virus type 1 reverse transcriptase (Human immunodeficiency virus 1, UniProt Q72547, K101E); test: Inhibition of HIV-1 reverse transcriptase K101E mutant-mediated polymerization reaction after 30 mins; summary of the method: as §1
[12] = system: Human immunodeficiency virus 1; test: Antiviral activity against HIV1 3B harboring reverse transcriptase Y181I mutant infected in human CEM cells assessed as inhibition of syncytia formation; format: functional, organism-based; details: Human immunodeficiency virus 1, 3B, CCRF-CEM
[13] = system: Human immunodeficiency virus 1; test: Antiviral activity against HIV1 3B harboring reverse transcriptase V179N mutant infected in human CEM cells assessed as inhibition of syncytia formation; format: functional, organism-based; details: Human immunodeficiency virus 1, 3B, CCRF-CEM
[14] = system: Human immunodeficiency virus 1; test: Antiviral activity against HIV1 3B harboring reverse transcriptase L100I mutant infected in human CEM cells assessed as inhibition of syncytia formation; format: functional, organism-based; details: Human immunodeficiency virus 1, 3B, CCRF-CEM
[15] = system: Human immunodeficiency virus 2; test: Antiviral activity against wild type HIV2 infected in human CEM cells assessed as inhibition of syncytia formation; format: functional, organism-based; details: Human immunodeficiency virus 2, CCRF-CEM
[16] = system: Human immunodeficiency virus 1; test: Ratio of EC50 for HIV1 3B harboring reverse transcriptase E138K mutant to EC50 for wild type HIV1 3B; format: functional
[17] = system: Human immunodeficiency virus 1; test: Antiviral activity against HIV1 3B harboring reverse transcriptase Y188H mutant infected in human CEM cells assessed as inhibition of syncytia formation; format: functional, organism-based; details: Human immunodeficiency virus 1, 3B, CCRF-CEM
[18] = system: Human immunodeficiency virus 1; test: Antiviral activity against HIV1 3B harboring reverse transcriptase Y181C mutant infected in human CEM cells assessed as inhibition of syncytia formation; format: functional, organism-based; details: Human immunodeficiency virus 1, 3B, CCRF-CEM
[19] = system: Human immunodeficiency virus 1; test: Ratio of EC50 for HIV1 3B harboring reverse transcriptase Y188H mutant to EC50 for wild type HIV1 3B; format: functional
[20] = system: Human immunodeficiency virus 1; test: Ratio of EC50 for HIV1 3B harboring reverse transcriptase N136A/Q/K mutant to EC50 for wild type HIV1 3B; format: functional
[21] = system: Human immunodeficiency virus 1; test: Ratio of EC50 for HIV1 3B harboring reverse transcriptase V106A mutant to EC50 for wild type HIV1 3B; format: functional
[22] = system: Human immunodeficiency virus 1; test: Antiviral activity against HIV1 3B harboring reverse transcriptase N136A/Q/K mutant infected in human CEM cells assessed as inhibition of syncytia formation; format: functional, organism-based; details: Human immunodeficiency virus 1, 3B, CCRF-CEM
[23] = system: Human immunodeficiency virus 1; test: Antiviral activity against HIV1 3B harboring reverse transcriptase K103N mutant infected in human CEM cells assessed as inhibition of syncytia formation; format: functional, organism-based; details: Human immunodeficiency virus 1, 3B, CCRF-CEM
[24] = system: Human immunodeficiency virus 1; test: Antiviral activity against HIV1 3B harboring reverse transcriptase E138D mutant infected in human CEM cells assessed as inhibition of syncytia formation; format: functional, organism-based; details: Human immunodeficiency virus 1, 3B, CCRF-CEM
[25] = Inhibition of HIV-1 reverse transcriptase […] and E138K mutant-mediated polymerization reaction after 30 mins; parameters: species or system Human immunodeficiency virus 1; summary of the method: as §1
[26] = system: Human immunodeficiency virus 1; test: Antiviral activity against HIV1 3B harboring reverse transcriptase G190E mutant infected in human CEM cells assessed as inhibition of syncytia formation; format: functional, organism-based; details: Human immunodeficiency virus 1, 3B, CCRF-CEM
[27] = system: Human immunodeficiency virus 1; test: Ratio of EC50 for HIV1 3B harboring reverse transcriptase Y181I mutant to EC50 for wild type HIV1 3B; format: functional
[28] = system: Human immunodeficiency virus 1; test: Antiviral activity against wild type HIV1 infected in human CEM cells assessed as inhibition of syncytia formation; format: functional, organism-based; details: Human immunodeficiency virus 1, CCRF-CEM
[29] = target: Human immunodeficiency virus type 1 reverse transcriptase (Human immunodeficiency virus 1, UniProt Q72547); test: Inhibition of wild type HIV-1 reverse transcriptase-mediated polymerization reaction after 30 mins

With `Cc1cn([C@@H]2O[C@H](CO[Si](C)(C)C(C)(C)C)[C@@]3(OS(=O)(=O)C=C3N)[C@H]2O[Si](C)(C)C(C)(C)C)c(=O)[nH]c1=O` the “Ratio EC50” value [1] was 30, the EC50 [2] was greater than 3 µg/mL and the “Ratio EC50” value [3] was 30. The IC50 [4] was greater than 170000 nM, the “Ratio EC50” value [5] was 30 and the EC50 [6] was 0.03 µg/mL (≈ 0.0509 µM). The EC50 [7] was 1.9 µg/mL (≈ 3.22 µM), the EC50 [8] was greater than 10 µg/mL and the “Ratio EC50” value [9] was 7. For the same molecule, the “Ratio EC50” value [10] was 7, the IC50 [11] was no less than 170000 nM and the EC50 [12] was greater than 10 µg/mL. For the same molecule, the EC50 [13] was 0.22 µg/mL (≈ 0.373 µM), the EC50 [14] was 0.07 µg/mL (≈ 0.119 µM) and the EC50 [15] was greater than 20000 nM. The “Ratio EC50” value [16] was 30, the EC50 [17] was greater than 3.3 µg/mL and the EC50 [18] was 2 µg/mL (≈ 3.39 µM). The “Ratio EC50” value [19] was 30, the “Ratio EC50” value [20] was 30 and the “Ratio EC50” value [21] was 30. The EC50 [22] was greater than 50 µg/mL, the EC50 [23] was 0.23 µg/mL (≈ 0.39 µM) and the EC50 [24] was 0.01 µg/mL (≈ 0.017 µM). For the same molecule, the IC50 [25] was greater than 100 µg/mL, the EC50 [26] was greater than 10 µg/mL and the “Ratio EC50” value [27] was 30.
Molecule `Cc1cn([C@@H]2O[C@H](CO[Si](C)(C)C(C)(C)C)[C@@]3(OS(=O)(=O)C=C3NC(=O)C(N)=O)[C@H]2O[Si](C)(C)C(C)(C)C)c(=O)n(C)c1=O` has an EC50 [15] greater than 7000 nM and an EC50 [28] of 28 nM.
Work on `Cc1cn([C@@H]2O[C@H](CO[Si](C)(C)C(C)(C)C)[C@@]3(OS(=O)(=O)C=C3N)[C@H]2O[Si](C)(C)C(C)(C)C)c(=O)[nH]c1=S` yielded an EC50 [15] greater than 2000 nM and an EC50 [28] of 170 nM.
Molecule `Cc1cn([C@@H]2O[C@H](CO[Si](C)(C)C(C)(C)C)[C@@]3(OC(=O)N=C3N)[C@H]2O[Si](C)(C)C(C)(C)C)c(=O)n(C)c1=O` has an EC50 [15] greater than 35000 nM and an EC50 [28] of 5800 nM.
Molecule `Cc1cn([C@@H]2O[C@H](CO[Si](C)(C)C(C)(C)C)[C@]3(C=CS(=O)(=O)O3)[C@H]2O[Si](C)(C)C(C)(C)C)c(=O)n(C)c1=O` has an EC50 [15] greater than 2000 nM, an EC50 [28] of 150 nM and an IC50 [29] of 3300 nM.
`CC1=CN([C@@H]2O[C@H](CO[Si](C)(C)C(C)(C)C)[C@@]3(OS(=O)(=O)C=C3N)[C@H]2O[Si](C)(C)C(C)(C)C)C(=O)NC1` showed an EC50 [15] greater than 10000 nM and an EC50 [28] of 100 nM.
